# Assay results gathered from unrelated publications.
# Lines come from different studies, so protocols differ.
# Target: MAP kinase-interacting serine/threonine-protein kinase 2 (MKNK2, Homo sapiens, UniProt Q9HBH9)
Compound,assay,conditions,remaining binding [%]
O=C(NCC1CCOCC1)c1n[nH]cc1NC(=O)c1c(F)cccc1F,"binding, competition with immobilised ligand",1 µM,100
CO[C@H]1CC[C@H](CNc2ccc(S(=O)(=O)NC(=O)c3ccc(N4CCN(CC5=C(c6ccc(Cl)cc6)CC(C)(C)CC5)CC4)cc3Oc3cnc4[nH]ccc4c3)cc2[N+](=O)[O-])CC1,"cell-free assay, competition with immobilised ligand",1 µM,73
O=C(c1ccc(Nc2nccc(-c3cc4ccccc4s3)n2)cc1)N1CCC(N2CCCC2)CC1,"binding, competition with immobilised ligand",1 µM,4.6
Cn1nc(C(F)(F)F)cc1-c1cnc(N2CCc3cc(S(=O)(=O)Nc4c(F)cc(Cl)cc4F)cc(N4CCCC4=O)c32)nc1,"cell-free assay, competition with immobilised ligand",1 µM,94
Cc1cnc(Nc2ccc(C(=O)N3CCC(N4CCCC4)CC3)cc2)nc1-c1cc2ccccc2s1,"binding, competition with immobilised ligand",1 µM,5.4
N[C@@H]1CCN(c2nccc(-c3cnn4ncccc34)n2)C1,binding,1 µM,14
CCN1CCN(Cc2ccc(C(=O)Nc3ccc(C)c(Oc4ccc5c(c4)CC(=O)N5)c3)cc2C(F)(F)F)CC1,"binding, competition with immobilised ligand",1 µM,95
C[C@@H]1CN(c2ccc3ncc(-c4ccc5[nH]nc(C6CC6)c5c4)n3n2)C[C@H](C)O1,"binding, competition with immobilised ligand",50 nM,75
COCCOc1nc(-c2ccc(Cl)nc2)nc2c1CN(C(=O)c1ncn3ccccc13)CC2,"cell-free assay, competition with immobilised ligand",0.1 µM,100
CN(c1nccc(-c2cnn3ncccc23)n1)C1CC1,binding,1 µM,77
COc1ncc2cc3ccccc3nc2c1C#N,"cell-free assay, competition with immobilised ligand",5 µM,98
c1cncc(-c2cccc(Nc3nccc(NC4CCCCC4)n3)c2)c1,"binding, competition with immobilised ligand",10 µM,33
COc1cnc(Nc2cccc(S(N)(=O)=O)c2)nc1N1CCN(c2ccccc2)CC1,"binding, competition with immobilised ligand",1 µM,59
CCC(=O)N[C@@H]1CC[C@H](C(=O)N(C)c2ccc(-c3nc4ccccc4o3)cc2)C1,"cell-free assay, competition with immobilised ligand",1 µM,100
C[C@@H]1CCN(c2nccc(-c3cnn4ncccc34)n2)C1,binding,1 µM,11
O=c1nc(-c2ccccn2)sc2ccccc12,"binding, competition with immobilised ligand",1 µM,100
c1cnn2ncc(-c3ccnc(N4CCC45COC5)n3)c2c1,binding,1 µM,3.3
